ChEMBL document CHEMBL1154748, “4-Pyridylanilinothiazoles that selectively target von Hippel-Lindau deficient renal cell carcinoma cells by inducing autophagic cell death” (2010)

Experiments:
[1] = Growth inhibition of VHL-null human RCC4 cells after 4 days by XTT assay; type: functional; conditions: RCC4, 96 h
Procedure, shortened: (§1)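 XTT read-out: 5000 cells/well plated, vehicle or drug added next day, 4-day exposure. Then phenol red-free medium with 0.3 mg/mL XTT, 20% FCS and 2.65 μg/mL N-methyldibenzopyrazine methyl sulfate, 1-2 h at 37 °C, absorbance at 450 nm. GI50 by linear interpolation; single determinations in triplicate. Ratio is the intraexperiment RCC4-VHL GI50 / RCC4 GI50.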

[2] = Ratio of IC50 for human RCC4-VHL cells to IC50 for VHL-null human RCC4 cells; type: functional; procedure, shortened: as §1

| SMILES | GI50 [1] [µM] | RatioGI50 [2] |
| --- | --- | --- |
| Cc1cccc(Nc2nc(-c3ccncc3C)cs2)c1 | 5.2 | >7.7 |
| FC(F)(F)c1cccc(Nc2nc(-c3ccncc3)cs2)c1 | > 40 | – |
| FC(F)(F)c1ccccc1Nc1nc(-c2ccncc2)cs1 | > 40 | – |
| Clc1ccc(Nc2nc(-c3ccncc3)cs2)cc1 | 38 | >2 |
| Cc1ccccc1Nc1nc(-c2ccncc2)cs1 | > 40 | – |
| Cc1cccc(Nc2nc(-c3ccnc(C)c3)cs2)c1 | > 40 | – |
| Cc1cccc(Nc2nc(-c3ccnc(CCCO)c3)cs2)c1 | 5.2 | >7.7 |
| Cc1cccc(Nc2nc(-c3ccncc3N)cs2)c1 | > 40 | – |
| CCN(c1cccc(C)c1)c1nc(-c2ccncc2)cs1 | 40 | 0.6 |
| Brc1cccc(Nc2nc(-c3ccncc3)cs2)c1 | 12.4 | >3.2 |
| CCc1cnccc1-c1csc(Nc2cccc(C)c2)n1 | 6.2 | 2.8 |
| Oc1ccc(Nc2nc(-c3ccncc3)cs2)cc1 | 5.3 | 8 |
| COc1ccc(C(=O)Nc2nc(-c3ccncc3)cs2)cc1 | > 40 | – |
| Clc1cccc(Nc2nc(-c3ccncc3)cs2)c1 | 3 | 5 |
| Cc1cccc(Nc2nc(-c3ccncc3)c(C(=O)NCCN(C)C)s2)c1 | > 40 | – |
| Cc1cccc(Nc2nc(-c3ccncc3)cs2)c1 | 2.1 | 19 |
| Oc1ccc(Nc2nc(-c3cccnc3)cs2)cc1 | > 40 | – |
| N#Cc1ccc(Nc2nc(-c3ccncc3)cs2)cc1 | > 40 | – |
| CC(C)c1cccc(Nc2nc(-c3ccncc3)cs2)c1 | 17 | 1.4 |
| Oc1ccc(Nc2nc(-c3ccccn3)cs2)cc1 | 36 | 0.7 |
| Cc1cccc(Nc2nc(-c3ccnc(C#CCO)c3)cs2)c1 | 9.3 | 1.6 |
| O=[N+]([O-])c1cccc(Nc2nc(-c3ccncc3)cs2)c1 | > 40 | – |

| SMILES | GI50 [1] [µM] | RatioGI50 [2] |
| --- | --- | --- |
| Cc1sc(Nc2ccc3c(c2)CCC3)nc1-c1ccncc1 | 12 | 1.5 |
| Cc1ccc(C(=O)Nc2nc(-c3ccncc3)cs2)cc1 | > 40 | – |
| Clc1ccccc1Nc1nc(-c2ccncc2)cs1 | 27.6 | >1.4 |
| Cc1cccc(N(CCO)c2nc(-c3ccncc3)cs2)c1 | > 40 | – |
| c1cc(-c2csc(Nc3ccc4c(c3)OCO4)n2)ccn1 | > 40 | – |
| CCN(CC)Cc1sc(Nc2cccc(C)c2)nc1-c1ccncc1 | 13 | 1.4 |
| Fc1ccc(Nc2nc(-c3ccncc3)cs2)cc1 | 6 | >7 |
| COc1cccc(Nc2nc(-c3ccncc3)cs2)c1 | 3 | 17 |
| COc1cc(-c2csc(Nc3cccc(C)c3)n2)ccn1 | 28.7 | 1.2 |
| Cc1cccc(Nc2nc(-c3ccncc3)c(CN3CCOCC3)s2)c1 | 2.5 | 4.8 |
| COc1cc(Nc2nc(-c3ccncc3)cs2)cc(OC)c1 | > 40 | – |
| Cc1cccc(N(C)c2nc(-c3ccncc3)cs2)c1 | 28 | 0.6 |
| Cc1cccc(Nc2nc(-c3ccnc(Br)c3)cs2)c1 | 2 | 4.3 |
| CCc1cccc(Nc2nc(-c3ccncc3)cs2)c1 | 2.5 | 9.6 |
| Cc1cccc(Nc2nc(-c3ccncc3)c(CCCO)s2)c1 | 3.6 | 3.7 |
| Cc1cccc(Nc2nc(-c3cccnc3)cs2)c1 | > 40 | – |
| Cc1cccc(Nc2nc(-c3ccncc3)c(C=O)s2)c1 | 15 | – |
| Cc1cccc(Nc2nc(-c3ccnc(F)c3)cs2)c1 | 4.5 | >8.9 |
| Fc1cccc(Nc2nc(-c3ccncc3)cs2)c1 | > 40 | – |
| COc1ccccc1Nc1nc(-c2ccncc2)cs1 | 33.4 | >1.2 |
| Cc1cccc(Nc2nc(-c3ccncc3)c(C)s2)c1 | 10 | >4 |
| CCOC(=O)c1sc(Nc2ccc3c(c2)CCC3)nc1-c1ccncc1 | > 40 | – |

| SMILES | GI50 [1] [µM] | RatioGI50 [2] |
| --- | --- | --- |
| Cc1cccc(Nc2nc(-c3ccncc3)c(C(=O)N(C)C)s2)c1 | 16 | >2.5 |
| COc1cc(Nc2nc(-c3ccncc3)cs2)cc(OC)c1OC | > 40 | – |
| FC(F)(F)c1ccc(Nc2nc(-c3ccncc3)cs2)cc1 | > 40 | – |
| Cc1ccc(Nc2nc(-c3ccncc3)cs2)cc1C | 6.5 | 6.4 |
| Fc1ccccc1Nc1nc(-c2ccncc2)cs1 | 14.3 | >2.8 |
| COc1ccc(Nc2nc(-c3ccncc3)cs2)cc1 | 14 | 3.6 |
| Cc1ccc(Nc2nc(-c3ccncc3)cs2)cc1 | 2.5 | 20 |
| COc1ccc(Nc2nc(-c3ccncc3)cs2)cc1OC | 24 | 1.9 |
| CN(C)CCc1ccc(Nc2nc(-c3ccncc3)cs2)cc1 | 50 | 1.2 |
| Oc1ccccc1Nc1nc(-c2ccncc2)cs1 | 12.8 | >3.1 |
| CN(C)CCOc1ccc(Nc2nc(-c3ccncc3)cs2)cc1 | 60 | 1.3 |
| COC(=O)CCc1sc(Nc2cccc(C)c2)nc1-c1ccncc1 | > 40 | – |
| CC(=O)Nc1cnccc1-c1csc(Nc2cccc(C)c2)n1 | 33.3 | 1 |
| c1ccc(Nc2nc(-c3cccnc3)cs2)cc1 | > 40 | – |
| Cc1cc(C)cc(Nc2nc(-c3ccncc3)cs2)c1 | 4.5 | >9 |
| C#Cc1cnccc1-c1csc(Nc2cccc(C)c2)n1 | 1.35 | 4.4 |
| Clc1ccc(Nc2nc(-c3ccncc3)cs2)cc1Cl | 13.5 | >3 |
| O=C(Nc1nc(-c2ccncc2)cs1)c1ccccc1 | > 40 | – |
| Oc1cccc(Nc2nc(-c3ccncc3)cs2)c1 | 28.5 | >3 |
| c1ccc(Nc2nc(-c3ccncc3)cs2)cc1 | 7 | >10 |
| Cc1cccc(Nc2nc(Cc3cccnc3)cs2)c1 | > 40 | – |
| Cc1cc(Nc2nc(-c3ccncc3)cs2)ccc1O | 70 | 2.3 |

| SMILES | GI50 [1] [µM] | RatioGI50 [2] |
| --- | --- | --- |
| Cc1cccc(Nc2nc(-c3ccncc3)c(C(N)=O)s2)c1 | 19.2 | >2 |
| Cc1cccc(Nc2nc(-c3ccncc3)c(CN(C)C)s2)c1 | 16 | 2.3 |
| Cc1cccc(Nc2nc(Cc3ccncc3)cs2)c1 | 20.3 | 24.4 |
| C#Cc1cc(-c2csc(Nc3cccc(C)c3)n2)ccn1 | 17.8 | >2.2 |
| COC(=O)/C=C/c1sc(Nc2cccc(C)c2)nc1-c1ccncc1 | 2.5 | 2.8 |
| Cc1cccc(Nc2nc(-c3ccncc3)c(C(=O)NCCCN3CCOCC3)s2)c1 | > 40 | – |
| Cc1cccc(Nc2nc(-c3ccncc3)c(CN3CCCCC3)s2)c1 | 13 | 1.9 |
| Cc1cccc(Nc2nc(-c3ccncc3Br)cs2)c1 | 3.9 | >10 |
| Cc1cccc(Nc2nc(-c3ccnc(Cl)c3)cs2)c1 | 2.2 | 3.8 |
| Cc1cccc(Nc2nc(-c3ccncc3[N+](=O)[O-])cs2)c1 | 8.2 | 4.1 |
| Cc1cccc(Nc2nc(-c3ccncc3F)cs2)c1 | 2 | >20 |
| Cc1cccc(C)c1Nc1nc(-c2ccncc2)cs1 | > 40 | – |
| Cc1cccc(CNc2nc(-c3ccncc3)cs2)c1 | > 40 | – |
| Cc1cccc(C(=O)Nc2nc(-c3ccncc3)cs2)c1 | > 40 | – |
| CCOC(=O)c1sc(Nc2cccc(C)c2)nc1-c1ccncc1 | > 40 | – |
| O=[N+]([O-])c1ccc(Nc2nc(-c3ccncc3)cs2)cc1 | > 40 | – |
| N#Cc1cccc(Nc2nc(-c3ccncc3)cs2)c1 | > 40 | – |
| Cc1cccc(Nc2nc(-c3cc[n+]([O-])cc3)cs2)c1 | > 40 | – |
| Fc1cccc(F)c1Nc1nc(-c2ccncc2)cs1 | > 40 | – |
| CC(C)(C)c1cccc(Nc2nc(-c3ccncc3)cs2)c1 | > 40 | – |
| O=[N+]([O-])c1ccccc1Nc1nc(-c2ccncc2)cs1 | > 40 | – |
